In the library only some 4.2% were active in any assay of this set; here they are far more common.
KCNQ1 block: inhibitors of human KCNQ1 potassium channel | P51787 | CHO-K1 KCNQ1, FluxOR thallium flux fluorescence; active compounds read high | B-score at 10 µM | actives 1.3% (n = 310,000) | AID 2642;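 active = compounds whose thallium flux B-score, printed positive for inhibition, exceeds three library SD while starting fluorescence stays within three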;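 note: channel opened by potassium depolarization with thallium stimulus after 20 min compound exposure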
hERG rescue: shields human hERG channel from block by proarrhythmic agents; actives 0.51% (n = 310,000); activation (rescue from dofetilide block), less the hit threshold, % at 10 µM; Q12809; CHO-hERG, FluxOR thallium flux, dofetilide IC70 present;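 active = activation above the mean of controls blocked by dofetilide plus 5 SD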;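 note: thallium influx through hERG after potassium depolarization seen as dye fluorescence rise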
AI-2 QS mod: Vibrio harveyi AI-2 quorum sensing modulation; Vibrio harveyi JMH597 AI-2 luminescence/OD600 ratio, 9 h; active compounds read low; strain lacks LuxN and CqsS sensors; 0 = neutral-control median; activity change, % at 7.5 µM; actives 0.4% (n = 300,000); AID 2094; in the data active = activity change below about -75%, passing the limit was not always enough; inconclusive = no clear call, values can overlap the other calls;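 note: luminescence divided by OD600 gain over 9 h not by final OD600 alone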
KCNQ1 pot: potentiators or activators of human KCNQ1 potassium channel; AID 2648; CHO-K1 KCNQ1, thallium flux FluxOR fluorescence; active compounds read high; actives 0.35% (n = 310,000); B-score at 10 µM;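 active = fluorescence ratio B-score, a plate-corrected score, at least three library SD, with initial intensity B-score within 5 SD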
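Schedule – 37 °C overnight plating, 90-min dark dye load, 20-min compound pretreatment · System – stable KCNQ1 CHO-K1 line · Probe or stimulus – thallium- and potassium-containing depolarizing buffer · Measured by – kinetic FluxOR fluorescence, 10 s baseline plus 110 s post-stimulus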
KCC2 mod: modulates chloride dependent transport by human KCC2; AID 1456; B-score of Tl+ flux slope (higher = more flux/activation; lower = inhibition) at 10 µM; actives 2.2% (n = 190,000); KCC2 cells, thallium flux FluoZin-2 fluorescence; Q9H2X9;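 active = thallium flux slope and its plate-corrected score both differing from the plate sample mean at a set confidence after two filtering rounds, in either direction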;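 note: slope of fluorescence scaled to starting intensity during 10 to 20 s after thallium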
SUMO Mot1 rescue: inhibitors of SUMOylation pathway: yeast Mot1-301 growth rescue; actives 1% (n = 320,000); growth rescue, % at 18.8 µM; S. cerevisiae Mot1-301 growth rescue, ATP luminescence, 38.5C; percent above DMSO median, 100 means doubled;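 active = every valid replicate shows activation above 250% relative to neutral control wells; inactive = the rest, any valid replicate at or below 250%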;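 note: OY570 slx delta 5 strain wells were the positive control but not used for scaling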
The depositor's hits bear a star; i = inactive; ? = inconclusive; nt = no result shown.

SMILES | KCNQ1 block | hERG rescue | AI-2 QS mod | KCNQ1 pot | KCC2 mod | SUMO Mot1 rescue
COc1ccc(-c2nnc(NC(=O)CS(=O)(=O)c3ccc(F)cc3)o2)cc1 | i | -7.9 | 16.9 | i | nt | -7.6
COc1ccc(NC(=O)CSc2nnc(COc3ccccc3)n2Cc2ccco2)cc1OC | i | 5.1* | -10.6 | i | nt | 248.9
Cc1ccc(NC(=S)N(Cc2ccccc2)C(C)C)cc1 | i | -3.7 | 12.6 | i | -0.61 | 28.7
CC(C)CNC(=O)c1ccccc1NC(=O)c1ccc(CSc2ccccc2)cc1 | 7* | -17.5 | 9.5 | i | -0.0145 | 0.0
CC(C)C1C(c2ccccc2)NC(c2ccccc2)CC1(O)c1ccc(F)cc1 (stereo not drawn) | 7* | -19.4 | 6.2 | i | -0.0441 | 28.8
COc1ccc(CC(=O)N(Cc2ccccc2)c2ccc(C)cc2)cc1OC | i | -10.8 | 44.7 | i | nt | -11.8
CCOC(=O)C1=C(C)N=c2s/c(=C\c3ccc(OCC(=O)O)cc3)c(=O)n2C1c1ccc(Cl)cc1 (stereo not drawn) | 7* | -6.6 | 15.4 | i | nt | -23.0
CCN(Cc1cccc(F)c1)C(=O)c1ccc2ccccc2n1 | i | -13.4 | 15.7 | i | nt | -2.5
CCN(Cc1ccccc1)S(=O)(=O)c1ccc(C(=O)N(CCCN(C)C)c2nc3cc4c(cc3s2)OCO4)cc1 | 6* | -29.8 | 22.3 | i | nt | 0.9
CCN1CCN(C(=O)C(C)Nc2ccc(OC)cc2OC)CC1 (stereo not drawn) | i | -5.0 | 11.8 | i | -0.0535 | -6.7
CCCCCc1ccc(-c2ccc(=O)[nH]n2)cc1 | i | -7.7 | -77.3* | i | nt | 20.1
CC(=O)c1sc(-c2ccccc2)cc1NS(=O)(=O)c1ccc(C)cc1 | i | -2.6 | 13.1 | i | 30.4* | -4.9
O=C(NC(=S)NNC(=O)c1ccc(Cl)cc1Cl)c1cccnc1 | i | -8.6 | 79.5 | i | 1.88 | nt
N#Cc1ccccc1NS(=O)(=O)c1cc2c3c(c1)CCC(=O)N3CCC2 | i | -6.7 | 5.5 | 8* | nt | 14.5
CSc1ccc(N/N=C(/C#N)S(=O)(=O)C(C)(C)C)cc1 | i | -4.1 | 26.3 | i | -4.62* | -9.7
O=C1CSC(c2ccccn2)N1c1ccc(C(F)(F)F)cc1 (stereo not drawn) | i | -6.5 | 17.7 | i | 0.171 | 9.3
C[C@H](CO)N1C[C@H](C)[C@@H](CN(C)C(=O)NC2CCCCC2)Oc2ccc(NC(=O)Nc3ccccc3)cc2C1=O | nt | nt | nt | nt | nt | -16.6
O=C1OCC2=C1C(c1ccc(F)cc1)Sc1ccccc1N2 (stereo not drawn) | i | 6.0* | 11.3 | i | 0.816 | 19.1
O=C(NC(=S)NCCC1=CCCCC1)c1cncc(Br)c1 | i | -0.8 | 25.1 | i | 14.9* | 11.7
Cc1ccc(NC(=O)C(C)Sc2nnc(-c3cccnc3)n2-c2ccccc2)cc1 (stereo not drawn) | i | -19.7 | 32.2 | i | nt | -21.6
Fc1cccc(/C=N/NC(=S)Nc2ccccc2Cl)c1 | i | 6.8* | 27.1 | i | 40.7* | 183.8
CCOC(=O)C1=C(C)N=c2s/c(=C/c3ccc(OCC(=O)O)cc3)c(=O)n2C1c1ccc(F)cc1 (stereo not drawn) | i | -5.3 | 30.5 | i | nt | -11.4
CC(C)(C)c1ccc(-c2nnc(SCCC#N)n2C2CCCC2)cc1 | 6* | -17.7 | 30.9 | i | -1.31 | nt
Cc1c(C(=O)OCC(=O)c2ccc3c(c2)OCCO3)oc2ccccc12 | i | -12.4 | 6.2 | i | nt | 312.1*
O=C(c1cccc(C(F)(F)F)c1)C1CCCN(Cc2cccn2-c2ccccn2)C1 (stereo not drawn) | 8* | -18.7 | 28.5 | i | -0.123 | -8.6
SMILES | KCNQ1 block | hERG rescue | AI-2 QS mod | KCNQ1 pot | KCC2 mod | SUMO Mot1 rescue
CCN(CC(=O)NC(C)(C)C)C(=O)CCl | i | -10.8 | 17.7 | i | 0.0381 | -4.6
Cc1ccc(CNC(=O)c2ccc(OCC3CCCO3)cc2)cc1 (stereo not drawn) | i | -8.7 | 21.7 | i | 0.0242 | 25.6
O=C(COC(=O)/C=C/c1ccc(F)cc1)NCc1ccco1 | i | 39.0* | 17.7 | i | -0.862 | 4.3
COc1ccc(-n2c3c(c(=O)[nH]c2=O)C(NC(=O)c2ccncc2)(C(F)(F)F)C(=O)N3)cc1 (stereo not drawn) | i | -15.5 | 11.5 | i | -0.691 | 20.8
Nc1cccc(P(=O)(c2ccccc2)c2ccccc2)c1 | i | -1.7 | 13.4 | i | nt | -9.4
Cn1cc(S(=O)(=O)N2CCN(c3ccccc3)CC2)c(=O)n(C)c1=O | i | -6.6 | 15.6 | i | -0.0141 | -10.2
CC(C)Oc1ccc(CNC(=O)CCCN2C(=O)C(c3ccccc3)Oc3cccnc32)cc1 (stereo not drawn) | i | -5.2 | 9.0 | i | nt | 3.2
O=C(CCCOc1ccccc1)Nc1cccc(S(=O)(=O)N2CCCCCC2)c1 | nt | nt | nt | nt | nt | 20.2
COc1cccc(N(C(=O)CCl)C(C(=O)NCCc2ccccc2)c2cccs2)c1 (stereo not drawn) | i | -10.6 | 28.3 | i | -1.15 | 45.3
CC(c1ccccc1)n1c(-c2ccc(Cl)cc2)n[nH]c1=S (stereo not drawn) | i | 7.8* | -27.1 | i | nt | 26.4
Nc1ccccc1-n1cccc1 | i | -9.7 | 12.3 | i | -0.412 | 315.2*
CCOC(=O)CCCSc1nnc(CCCCCN2C(=O)c3cccc4cccc(c34)C2=O)o1 | i | -11.5 | 30.9 | i | -1.35 | 69.6
CCCCCc1ccc(C2=NNC(=O)CC2)cc1 | i | -13.6 | -89.5* | i | nt | 4.0
CCN(CC)CCCn1c(=S)[nH]c2ncccc2c1=O | i | -11.3 | 9.0 | i | 1.21 | 9.9
Nc1cc(=O)[nH]c(SCC(=O)NNC(=O)Cc2ccccc2)n1 | i | -7.5 | 11.3 | i | 0.00117 | 333.3*
CCCCCCc1c(C)c2ccc(OCC(=O)N[C@@H](Cc3ccccc3)C(=O)O)cc2oc1=O | i | -5.3 | 0.7 | i | nt | 522.5*
COc1ccc(NC(=O)CSc2nc3ncccc3[nH]2)cc1OC | i | -11.7 | 11.9 | i | -4.75 | 3.8
Cc1[nH]nc(SCC(=O)NC2CCCCC2)c1[N+](=O)[O-] | i | -5.3 | 18.8 | i | 0.153 | -16.2
Cc1nc2c(F)c(F)c(C(F)(F)F)c(F)c2[nH]1 | i | 1.3 | 13.4 | i | -0.597 | -10.7
CCOC(=O)c1c(C(C)(C)C)oc2ccc(OCC#N)cc12 | 6* | -6.8 | 15.3 | i | 0.148 | 5.1
